# Measurements reported in ChEMBL document CHEMBL1137752, “Hydroxychalcones induce apoptosis in B16-F10 melanoma cells via GSH and ATP depletion” (Eur J Med Chem, 2009).
# Activity calls are given as the source filed them. The calls are words filed in the database; no cut-off is given here.
# What was measured:
# [1] = test system: B16-F10; assay: Cytotoxicity against mouse B16F10 cells at 100 uM after 24 hrs by MTT assay relative to control; assay type: functional
# Outline: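 Single-concentration screen in which B16-F10 cells (1 × 10⁵) were exposed to 100 µM compound for 24 h. Viability was read by MTT, with control optical density set as 100%. Three experiments in triplicate, mean ± S.E.M.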
# [2] = test system: B16-F10; assay: Induction of apoptosis in mouse B16F10 cells assessed as DNA fragmentation at IC50 after 24 hrs by gel electrophoresis; assay type: functional, cell-based
# Outline: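 DNA ladder assay: 5 × 10⁵ B16-F10 cells were treated for 24 h with each compound at its cell-viability IC50 (DMSO 0.1% final). DNA was ethanol-precipitated, RNase A-treated at 37 °C for 1 h, run on 1.5% agarose and stained with ethidium bromide.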
# [3] = test system: B16-F10; assay: Induction of necrosis in mouse B16F10 cells assessed as alteration in ATP level up to 100 uM after 24 hrs by bioluminescent assay; assay type: functional, cell-based
# Outline: (§1)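 Intracellular ATP was measured by luciferin–luciferase bioluminescence. About 3 × 10⁵ B16-F10 cells were exposed to 0–100 µM compound for 24 h, pelleted, and extracted with 1.25% trichloroacetic acid on ice for 30 min. Extracts were neutralized with Tris-acetate 1 M pH 7.5 and diluted 4-fold before reading. Three experiments in triplicate.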
# [4] = test system: B16-F10; assay: Cytotoxicity against mouse B16F10 cells after 72 hrs by MTT assay; assay type: functional, cell-based; settings: B16-F10, 72 h
# Outline: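 MTT viability assay on B16-F10 cells seeded at 1 × 10⁴ cells/well. Compounds were dissolved in DMSO (0.1% final) and tested over 0–40 µM for 72 h at 37 °C in triplicate. MTT was added for 3 h and formazan dissolved in acidified isopropanol (HCl 0.04 M). Absorbance read at 540 nm. IC50 taken from concentration–response curves against untreated control.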
# [5] = test system: B16-F10; assay: Induction of apoptosis in mouse B16F10 cells assessed as decrease in total glutathione level up to 100 uM after 24 hrs by glutathione reductase method; assay type: functional, cell-based
# Outline: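 About 3 × 10⁵ B16-F10 cells were treated with 0–100 µM compound for 24 h. A mitochondria-enriched fraction was prepared by centrifugation after homogenization in Tris-sucrose buffer and sonication. Total glutathione (GSH + GSSG) was assayed by the glutathione reductase/DTNB/NADPH method in phosphate buffer 100 mM pH 7.4. Absorbance at 412 nm was read every minute for 5 min against a GSH standard curve.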
# [6] = test system: B16-F10; assay: Induction of apoptosis in mouse B16F10 cells assessed as decrease in ATP level after 24 hrs by bioluminescent assay; assay type: functional, cell-based; outline: as §1
SMILES,Activity [1],other results
COc1cc(C(=O)/C=C/c2ccc3ccccc3c2)ccc1O,inactive,
O=C(/C=C/c1ccc2ccccc2c1)c1ccccc1O,inactive,
COc1cc(OC)c(C(=O)/C=C/c2ccccc2Cl)c(O)c1Br,inactive,
COc1cc(OC)c(C(=O)/C=C/c2ccccc2C(=O)O)c(O)c1Br,50%,Activity [2]: inactive; Activity [3]: inactive; IC50 [4]: 30 µM
O=C(/C=C/c1cccc2ccccc12)c1ccccc1O,75.2%,Activity [5]: Active; Activity [6]: Dose-dependent effect; Activity [2]: Active; IC50 [4]: 17 µM
COc1cc(O)c(C(=O)/C=C/c2cccc3ccccc23)c(OC)c1,inactive,
COc1cc(O)c(C(=O)/C=C/c2cccc(Cl)c2)c(OC)c1,inactive,
COc1cc(OC)c(C(=O)/C=C/c2ccc([N+](=O)[O-])cc2)c(O)c1Br,inactive,
COc1cc(O)c(C(=O)/C=C/c2cccc([N+](=O)[O-])c2)c(OC)c1,inactive,
COc1ccc(/C=C/C(=O)c2c(OC)cc(OC)c(Br)c2O)cc1,inactive,
O=C(/C=C/c1cccc2ccccc12)c1cccc(O)c1,97.7%,Activity [5]: Active; Activity [6]: Dose-dependent effect; Activity [2]: Active; IC50 [4]: 12 µM
COc1cc(OC)c(C(=O)/C=C/c2c(OC)cccc2OC)c(O)c1Br,inactive,
CCCCOc1ccc(/C=C/C(=O)c2c(OC)cc(OC)c(Br)c2O)cc1,inactive,
